Measured values from ChEMBL document CHEMBL4706580, “4-Amino-1,2,4-triazole-3-thione-derived Schiff bases as metallo-β-lactamase inhibitors” (Eur J Med Chem, 2020).
Calls of active or inactive are those of the source. The rule behind the calls is not given here.

What was measured:
[1] = Inhibition of beta-lactamase VIM-2 (unknown origin) expressed in Escherichia coli LZ2310 assessed as potentiation of cefoxitin antibacterial activity by measuring cefoxitin induced diameter of inhibition zone at 320 uM incubated for 18 hrs by disk diffusion method (reference value: 14 mm)
How it was run: (§1)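 Efflux-deficient E. coli LZ2310 (NorE, MdfA, AcrA knocked out) carrying pLB-II with the cloned MBL gene. Mueller-Hinton, CLSI disk diffusion; antibiotic disks (30 µg cefoxitin for VIM-2, 10 µg ampicillin for VIM-4, 30 µg ceftazidime for NDM-1/IMP-1) loaded with inhibitor in DMSO (≤15 µL). Zone diameter after 18 h, 35 ± 1 °C; DMSO and 220 µg EDTA controls. Triplicate.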

[2] = Inhibition of beta-lactamase L1 (unknown origin) expressed in Escherichia coli BL21(DE3) using nitrocefin as substrate by measuring substrate hydrolysis at 100 uM preincubated for 30 mins by spectrophotometric analysis
How it was run: (§2)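 Enzyme 0.2–0.8 nM in 25 mM HEPES pH 7.5 with 50 μM ZnCl2 final, pre-incubated 30 min at 21 °C with inhibitor (100 μM screen). Nitrocefin 100 μM final, read at 482 nm, 30 °C. Residual activity vs three uninhibited samples; Ki (1–100 μM inhibitor) from Hanes linearization, competitive model. Triplicate.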

[3] = Inhibition of beta-lactamase VIM-2 (unknown origin) expressed in Escherichia coli XL-1 assessed as potentiation of cefoxitin antibacterial activity by measuring cefoxitin induced diameter of inhibition zone at 320 uM incubated for 18 hrs by disk diffusion method (reference value: 8 mm)
How it was run: (§3)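 Wild-type efflux E. coli XL-1 Blue transformed with pLB-II-VIM-2. Mueller-Hinton disk diffusion per CLSI, 30 µg cefoxitin disks loaded with inhibitor dissolved in DMSO (≤15 µL). Growth-inhibition zone measured after 18 h at 35 ± 1 °C; DMSO negative and 220 µg EDTA positive controls. Triplicate.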

[4] = Inhibition of beta-lactamase NDM-1 (unknown origin) expressed in Escherichia coli LZ2310 assessed as potentiation of ceftazidime antibacterial activity by measuring ceftazidime induced diameter of inhibition zone at 320 uM incubated for 18 hrs by disk diffusion method (reference value: 15 mm); how it was run: as §1
[5] = Inhibition of beta-lactamase VIM4 (unknown origin) expressed in Escherichia coli BL21(DE3) using imipenem as substrate by measuring substrate hydrolysis by spectrophotometric analysis
How it was run: (§4)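 Purified enzyme (overproduced in E. coli BL21(DE3), pET-9a; ion-exchange and gel filtration), 1-70 nM final. Reporter substrate 150 μM imipenem, read at 300 nm, 30 °C, 50 mM HEPES pH 7.5. Single-point screen at 100 or 200 μM; Ki from v0/vi vs [I] (0.5–1,000 μM final) assuming competitive inhibition, or Dixon plot. Triplicate.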

[6] = Inhibition of beta-lactamase VIM2 (unknown origin) expressed in Escherichia coli BL21(DE3) using imipenem as substrate by measuring substrate hydrolysis at 100 uM by spectrophotometric analysis; how it was run: as §4
[7] = Inhibition of beta-lactamase VIM2 (unknown origin) expressed in Escherichia coli BL21(DE3) using imipenem as substrate by measuring substrate hydrolysis at 200 uM by spectrophotometric analysis; how it was run: as §4
[8] = Inhibition of beta-lactamase NDM1 (unknown origin) expressed in Escherichia coli BL21(DE3) using cefotaxime/nitrocefin as substrate by measuring substrate hydrolysis by spectrophotometric analysis
How it was run: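 His-tagged enzyme from E. coli BL21(DE3) pET-15b, affinity-purified, 1-70 nM final. Reporter substrate 120 μM cefotaxime (260 nm) or 100 μM nitrocefin (482 nm), 30 °C, 50 mM HEPES pH 7.5. Inhibitor 0.5–1,000 μM final; competitive Ki from v0/vi vs [I] slope or Dixon plot. Triplicate.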

[9] = Inhibition of beta-lactamase IMP-1 (unknown origin) expressed in Escherichia coli LZ2310 assessed as potentiation of ceftazidime antibacterial activity by measuring ceftazidime induced diameter of inhibition zone at 320 uM incubated for 18 hrs by disk diffusion method (reference value: 9 mm); how it was run: as §1
[10] = Inhibition of beta-lactamase IMP-1 (unknown origin) expressed in Escherichia coli BL21(DE3) using imipenem as substrate by measuring substrate hydrolysis by spectrophotometric analysis; how it was run: as §4
[11] = Inhibition of beta-lactamase CphA (unknown origin) expressed in Escherichia coli BL21(DE3) using imipenem as substrate by measuring substrate hydrolysis at 100 uM by spectrophotometric analysis
How it was run: (§5)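 Enzyme 0.2–0.8 nM in 15 mM cacodylate pH 6.5, no added zinc, pre-incubated 30 min at 21 °C with inhibitor (100 μM screen). Imipenem substrate added from 10 mM stock; hydrolysis at 300 nm, 30 °C. Residual activity vs three uninhibited samples; Ki (1–100 μM inhibitor) by Hanes linearization, competitive model. Triplicate.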

[12] = Inhibition of beta-lactamase VIM4 (unknown origin) expressed in Escherichia coli BL21(DE3) using imipenem as substrate by measuring substrate hydrolysis at 100 uM by spectrophotometric analysis; how it was run: as §4
[13] = Inhibition of beta-lactamase IMP-1 (unknown origin) expressed in Escherichia coli BL21(DE3) using imipenem as substrate by measuring substrate hydrolysis at 100 uM by spectrophotometric analysis; how it was run: as §4
[14] = Inhibition of beta-lactamase VIM2 (unknown origin) expressed in Escherichia coli BL21(DE3) using imipenem as substrate by measuring substrate hydrolysis by spectrophotometric analysis; how it was run: as §4
[15] = Inhibition of beta-lactamase VIM-2 (unknown origin) expressed in Escherichia coli XL-1 assessed as potentiation of cefoxitin antibacterial activity by measuring cefoxitin induced diameter of inhibition zone at 80 uM incubated for 18 hrs by disk diffusion method (reference value: 8 mm); how it was run: as §3
[16] = Inhibition of beta-lactamase NDM1 (unknown origin) expressed in Escherichia coli BL21(DE3) using cefotaxime/nitrocefin as substrate by measuring substrate hydrolysis at 50 uM by spectrophotometric analysis
[17] = Inhibition of beta-lactamase VIM-2 (unknown origin) expressed in Escherichia coli LZ2310 assessed as potentiation of cefoxitin antibacterial activity by measuring cefoxitin induced diameter of inhibition zone at 80 uM incubated for 18 hrs by disk diffusion method (reference value: 14 mm); how it was run: as §1
[18] = Inhibition of beta-lactamase L1 (unknown origin) expressed in Escherichia coli BL21(DE3) using nitrocefin as substrate by measuring substrate hydrolysis preincubated for 30 mins by spectrophotometric analysis; how it was run: as §2
HeLa = experiment: Cytotoxicity in human HeLa cells assessed as cell lysis upto 250 uM incubated for 72 hrs by membrane integrity assay; format: cell-based
[19] = target: Hydroxyacylglutathione hydrolase (Homo sapiens); experiment: Inhibition of human Glyoxalase II expressed in Escherichia coli BL21 (DE3)
[20] = Inhibition of beta-lactamase CphA (unknown origin) expressed in Escherichia coli BL21(DE3) using imipenem as substrate by measuring substrate hydrolysis by spectrophotometric analysis; how it was run: as §5
[21] = Inhibition of beta-lactamase VIM-2 (unknown origin) expressed in Escherichia coli XL-1 assessed as potentiation of cefoxitin antibacterial activity by measuring cefoxitin induced diameter of inhibition zone at 240 uM incubated for 18 hrs by disk diffusion method (reference value: 8 mm); how it was run: as §3
[22] = Inhibition of beta-lactamase VIM-2 (unknown origin) expressed in Escherichia coli LZ2310 assessed as potentiation of cefoxitin antibacterial activity by measuring cefoxitin induced diameter of inhibition zone at 240 uM incubated for 18 hrs by disk diffusion method (reference value: 14 mm); how it was run: as §1
HUVEC = experiment: Cytotoxicity in human HUVEC cells assessed as reduction in cell viability upto 100 uM incubated for 72 hrs by MTT assay; format: cell-based

Question: For `O=C(O)c1ccccc1/C=N/n1c(-c2cccc(Cl)c2)n[nH]c1=S`, which inhibition zone (IZ) [1] is on record?
Answer: 14 mm

Question: And the inhibition [2]?
Answer: 60%

Question: What about the inhibition zone (IZ) [3] of the same compound?
Answer: 8 mm

Question: And the inhibition zone (IZ) [4]?
Answer: 15 mm

Question: What about the Ki [5] of the same compound?
Answer: 2 µM

Question: And the inhibition [6]?
Answer: inactive

Question: What about the inhibition [7] of the same compound?
Answer: inactive

Question: What about the Ki [8] of the same compound?
Answer: 7.5 µM

Question: And the inhibition zone (IZ) [9]?
Answer: 9 mm

Question: What about the Ki [10] of the same compound?
Answer: 58 µM

Question: Which inhibition [11] does the source give for `Cc1ccccc1-c1n[nH]c(=S)n1/N=C/c1cccc(O)c1O` here?
Answer: 68%

Question: And the inhibition [12]?
Answer: 65%

Question: And the inhibition [13]?
Answer: 63%

Question: And the inhibition [2]?
Answer: 55%

Question: And the Ki [14]?
Answer: 5.2 µM

Question: What about the inhibition zone (IZ) [15] of the same compound?
Answer: 15 mm

Question: What about the inhibition [16] of the same compound?
Answer: 39%

Question: And the inhibition zone (IZ) [17]?
Answer: 18 mm

Question: What does the source list for `Cc1ccccc1-c1n[nH]c(=S)n1/N=C/c1ccccc1C(=O)O`?
Answer: Ki [18]: 40 µM; Ki [14]: 3 µM; Activity (HeLa): Non-Toxic; IC50 [19]: 25.8 µM; Ki [20]: 120 µM; Ki [5]: 1.6 µM; inhibition zone (IZ) [21]: 9 mm; Ki [8]: 110 µM; inhibition zone (IZ) [22]: 20 mm; Activity (HUVEC): Non-Toxic; Ki [10]: 58 µM
